We go through 15 molecules from ChEMBL document CHEMBL1159045, “Design and pharmacophore modeling of biaryl methyl eugenol analogs as breast cancer invasion inhibitors” (Bioorg Med Chem, 2010).

Data set [1] concerns MDA-MB-231. Nature of the data set: Cytotoxicity against human MDA-MB-231 cells at 10 to 50 uM after 75 hrs by MTT assay. The data set is classed as cell-based. Conditions: mda-mb-231, 72 h, in the assay text read “72 hrs” for “75 hrs”. In a few lines:
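MDA-MB-231 seeded at 15,000 cells/well and stabilized 24 h at 37 °C, 5% CO2. Triplicate doses applied for 72 h at 37 °C, 5% CO2, 85% humidity. MTT (2.5 mg/mL) added for 4 h, then formazan dissolved overnight at rt in the dark with detergent reagent. OD at 570 nm against a cell-free blank; cells/well from calibration curve. Colchicine positive control, DMSO vehicle.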
On the technique in general: Formazan colour is commonly taken as a measure of viable cells.

Data set [2] has as its system MDA-MB-231. Nature of the data set: Antiinvasive activity in human MDA-MB-231 cells by BME cell invasion assay. The data set is classed as functional, cell-based. In a few lines:
(§1)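 Cultrex 96-well BME invasion kit, Boyden-type chamber with 8 µm PET membrane coated with basement membrane extract; MDA-MB-231 cells exposed to 1–4 μM for 24 h, 10% FBS as chemoattractant in the lower chamber. Invaded cells labelled with calcein-AM and read at ex 485/em 520 nm. RFU converted to cell number by standard curve. % invasion = cells through BME / cells migrating through uncoated membrane. Colchicine as positive control, DMSO vehicle.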

Data set [3] relates to MCF7. Kind of data set: Cytotoxicity against human MCF7 cells at 10 to 50 uM after 75 hrs by MTT assay. The data set is classed as cell-based. The settings on record: mcf7, 72 h, in the assay text read “72 hrs” for “75 hrs”. In a few lines:
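MCF-7 seeded at 12,000 cells/well and stabilized 24 h at 37 °C, 5% CO2. Treated in triplicate for 72 h at 37 °C, 5% CO2, 85% humidity. MTT (2.5 mg/mL) added for 4 h, then formazan dissolved in isopropanol overnight at rt in the dark. OD read at 570 nm against a cell-free blank; cell number from calibration curve. Colchicine positive control, DMSO vehicle.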

The test system of data set [4] is MDA-MB-231. Nature of the data set: Antiinvasive activity in human MDA-MB-231 cells assessed as cell invasion at 4 uM by BME cell invasion assay. The data set is classed as functional. The method, boiled down:
as §1

The subject of data set [5] is MDA-MB-231. Nature of the data set: Antiinvasive activity in human MDA-MB-231 cells assessed as cell invasion at 2 uM by BME cell invasion assay. The data set is classed as functional. The method, boiled down: as §1

`C=C(Cc1ccc(OC)c(OC)c1)c1cc(OC)c(OC)c(OC)c1`: the Activity result was “Non-toxic” in data set [1] and “Dose-dependent effect” in data set [2].

Turning to `C=C(Cc1ccc(OC)c(OC)c1)c1ccccc1OC(C)=O`, the results for the Activity result in data set [3], in data set [1] and in data set [2] were “Non-toxic”, “Non-toxic” and “Dose-dependent effect”, respectively.

Turning to `COc1ccc(C(=O)CCc2cc(OC)c(OC)c(OC)c2)cc1OC`, the results for the Activity result in data set [1] and in data set [2] were “Non-toxic” and “Dose-dependent effect”, respectively.

For `COc1ccc(/C=C/Cc2cc(OC)c(OC)c(OC)c2)cc1OC`, the values for the Activity entry in data set [1], in data set [4] and in data set [2] were “Non-toxic”, 11% and “Dose-dependent effect”, respectively.

In the case of `COc1ccc(C(=O)/C=C/c2cc(OC)c(OC)c(OC)c2)cc1OC`, the Activity was 8.5% in data set [5], “Non-toxic” in data set [1] and “Dose-dependent effect” in data set [2].

For `COc1ccc(C/C=C/c2cc(OC)c(OC)c(OC)c2)cc1OC`, the Activity entry was “Non-toxic” in data set [1] and “Dose-dependent effect” in data set [2].

Consider `COc1cc2c(c(OC)c1OC)-c1ccc(OC)c(=O)cc1[C@@H](NC(C)=O)CC2` [COLCHICINE], for which the Activity in data set [4] worked out at 8.9%.

As for `COc1ccccc1C/C=C/c1ccc(OC)c(OC)c1`, the values for the Activity result in data set [1] and in data set [2] were “Non-toxic” and “Dose-dependent effect”, respectively.

Regarding `COc1ccc(C/C=C/c2ccc(OC)c(OC)c2)cc1`, the results for the Activity result in data set [1] and in data set [2] were “Non-toxic” and “Dose-dependent effect”, respectively.

`COc1ccc(/C=C/Cc2ccccc2OC(C)=O)cc1OC`: the values for the Activity entry in data set [3], in data set [1] and in data set [2] were “Non-toxic”, “Non-toxic” and “Dose-dependent effect”, respectively.

Take `C=C(Cc1ccc(OC)c(OC)c1)c1ccc(OC)cc1`: the values for the Activity entry in data set [1] and in data set [2] were “Non-toxic” and “Dose-dependent effect”, respectively.

For the molecule `COc1ccc(C/C=C/c2c(C)cccc2C)cc1OC`, the values for the Activity entry in data set [1] and in data set [2] were “Non-toxic” and “Dose-dependent effect”, respectively.

With `COc1ccc(/C=C\Cc2c(C)cccc2C)cc1OC`, the results for the Activity entry in data set [1] and in data set [2] were “Non-toxic” and “Dose-dependent effect”, respectively.

Turning to `COc1ccc(/C=C/Cc2ccc(OC)c(OC)c2)cc1`, the Activity entry is “Non-toxic” in data set [1], 13.7% in data set [4] and “Dose-dependent effect” in data set [2].

On to `COc1ccc(C/C=C\c2ccccc2OC(C)=O)cc1OC`, for which the Activity entry in data set [3] is “Non-toxic”; in data set [1], “Non-toxic”; in data set [4], 9%; in data set [2] it was “Dose-dependent effect”.
